Fluorescence data for 1 compound are collected here from PubChem BioAssay AID1480 (NMMLSC, 2009).

The experiment can be described thus: green-channel fluorescence of compounds in IgMXP3 cells – cell-based, 488/530 nm, flow cytometry, artefact control for ABC transporter inhibitor project, confirmation (AID 1480).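 Note: median cell fluorescence with compound minus that of DMSO-treated control cells.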 Particulars: compound autofluorescence 488/530 nm, at 6.6 µM, active compounds read high. In short, it runs like this: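 Assay system: drug-resistant ABCG2-expressing IgMXP3 cells, unlabeled with substrate. Quantity: 3 million cells/mL final. Medium: JC-1 kit assay buffer. Probe or stimulus: no JC-1 substrate. Dosing: single dose, test compound at 6.6 µM final. Times: Cell–compound exposure 10 min, 25 °C, end-over-end rotation. Measured by: flow cytometry, FL1 green emission. Controls: DMSO vehicle wells.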
For orientation: In flow cytometry, cells or beads pass a laser one at a time.

Each structure is given as a SMILES string. Some of the results follow. A number with no mark means an inactive call.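 Rule for the calls: active = fluorescence in ABCG2-expressing cells above the plate's control-well mean plus 3 SD (cut at about 15 in these data); inactive = the rest.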

With `COC(=O)COc1cc(C)cc2oc(=O)c3c(c12)CCCC3`, the fluorescence was 1.36.
